Biological target: KIX-KID interaction (Homo sapiens, UniProt P16220+Q92793)
Test: KIX-KID split renilla luciferase
Format: biochemical
In short: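 RLuc split into N-terminal (RLucN) and C-terminal (RLucC) halves. RLucC-KIX and KID-RLucN fusions combined with a range of test compound concentrations (top 50 or 100 μM) at 4 °C. Residual RLuc luminescence read after 20 h. Stocks in DMSO, or DMF for one unstable compound. IC50 in μM from at least two independent experiments, each in duplicate.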

KIX-KID interaction, sequence (Q92793 587-666 limits assumed): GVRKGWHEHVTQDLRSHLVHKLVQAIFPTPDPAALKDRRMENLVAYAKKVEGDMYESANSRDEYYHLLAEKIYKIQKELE
KIX-KID interaction, sequence (P16220 87-146 limits assumed): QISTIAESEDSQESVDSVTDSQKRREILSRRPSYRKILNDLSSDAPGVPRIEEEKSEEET

Compound | KIX-KID inhibition (IC50) (split RLuc assay, 4 °C, 20 h incubation, mean ± SD) | Inhibition of KIX-KID interaction in initial screen (NCI diversity set screen at 10 μM)
O=[N+]([O-])c1cc(NCc2cccc3nonc23)ccc1Cl [9a] | inactive | 
O=[N+]([O-])c1ccc(Sc2cccc[n+]2[O-])c2nonc12 [compound 1, 2-[(7-nitrobenzo[c][1,2,5]oxadiazol-4-yl)thio]pyridine 1-oxide] |  | consistently shown to efficaciously inhibit KIX-KID interaction

— paper PMC3783659 (Bioorganic & medicinal chemistry letters, 2013)
